# Data: ChEMBL document CHEMBL5360562 (Eur J Med Chem, 2023)
# Tests used:
# Acinetobacter baumannii [1] = experiment: Antibacterial activity against Acinetobacter baumannii AB5075 assessed as reduction in bacterial growth incubated for 16 hrs by broth microdilution method; type: functional
# Acinetobacter baumannii [2] = experiment: Potentiation of Clarithromycin antibacterial activity against Acinetobacter baumannii AB5075 assessed as clarithromycin MIC at 30 uM incubated for 16 hrs by broth microdilution method; type: functional
# Acinetobacter baumannii [3] = experiment: Potentiation of Clarithromycin antibacterial activity against Acinetobacter baumannii AB5075 assessed as fold reduction in clarithromycin MIC at 30 uM incubated for 16 hrs by broth microdilution method; type: functional
# Procedure, shortened: (§1)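 Checkerboard-style potentiation by broth microdilution. 6 h day cultures in CAMHB diluted to 5×10^5 CFU/mL. Adjuvant added from 10 mM DMSO stock at fixed concentration throughout. […] Controls: antibiotic alone, adjuvant alone, media only. Incubated stationary at 37 °C for 16 h. MIC is lowest concentration with no visible growth; fold reduction taken against the antibiotic-alone lane.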
# Acinetobacter baumannii [4] = experiment: Potentiation of Clarithromycin antibacterial activity against Acinetobacter baumannii AB5075 assessed as clarithromycin MIC at 7.5 uM incubated for 16 hrs by broth microdilution method; type: functional
# Acinetobacter baumannii [5] = experiment: Potentiation of Clarithromycin antibacterial activity against Acinetobacter baumannii AB5075 assessed as fold reduction in clarithromycin MIC at 7.5 uM incubated for 16 hrs by broth microdilution method; type: functional; procedure, shortened: as §1
# Acinetobacter baumannii [6] = experiment: Potentiation of Clarithromycin antibacterial activity against Acinetobacter baumannii AB5075 assessed as reduction in clarithromycin MIC at 20 uM incubated for 16 hrs by broth microdilution method; type: functional; conditions: for MIC: Acinetobacter baumannii, AB5075
# Acinetobacter baumannii [7] = experiment: Potentiation of Clarithromycin antibacterial activity against Acinetobacter baumannii AB5075 assessed as clarithromycin MIC at 10 uM incubated for 16 hrs by broth microdilution method; type: functional
# Acinetobacter baumannii [8] = experiment: Potentiation of Clarithromycin antibacterial activity against Acinetobacter baumannii AB5075 assessed as fold reduction in clarithromycin MIC at 10 uM incubated for 16 hrs by broth microdilution method; type: functional; procedure, shortened: as §1
# Acinetobacter baumannii [9] = experiment: Potentiation of Azithromycin antibacterial activity against Acinetobacter baumannii AB5075 assessed as azithromycin MIC at 30 uM incubated for 16 hrs by broth microdilution method; type: functional
# Acinetobacter baumannii [10] = experiment: Potentiation of Azithromycin antibacterial activity against Acinetobacter baumannii AB5075 assessed as azithromycin MIC at 20 uM incubated for 16 hrs by broth microdilution method; type: functional
# Acinetobacter baumannii [11] = experiment: Potentiation of Azithromycin antibacterial activity against Acinetobacter baumannii AB5075 assessed as azithromycin MIC at 10 uM incubated for 16 hrs by broth microdilution method; type: functional
# Acinetobacter baumannii [12] = experiment: Potentiation of erythromycin antibacterial activity against Acinetobacter baumannii AB5075 assessed as erythromycin MIC at 30 uM incubated for 16 hrs by broth microdilution method; type: functional
# Acinetobacter baumannii [13] = experiment: Potentiation of erythromycin antibacterial activity against Acinetobacter baumannii AB5075 assessed as erythromycin MIC at 20 uM incubated for 16 hrs by broth microdilution method; type: functional
# Acinetobacter baumannii [14] = experiment: Potentiation of erythromycin antibacterial activity against Acinetobacter baumannii AB5075 assessed as erythromycin MIC at 10 uM incubated for 16 hrs by broth microdilution method; type: functional
# Acinetobacter baumannii [15] = experiment: Potentiation of rifampicin antibacterial activity against Acinetobacter baumannii AB5075 assessed as rifampicin MIC at 30 uM incubated for 16 hrs by broth microdilution method; type: functional
# Acinetobacter baumannii [16] = experiment: Potentiation of rifampicin antibacterial activity against Acinetobacter baumannii AB5075 assessed as rifampicin MIC at 20 uM incubated for 16 hrs by broth microdilution method; type: functional
# Acinetobacter baumannii [17] = experiment: Potentiation of rifampicin antibacterial activity against Acinetobacter baumannii AB5075 assessed as rifampicin MIC at 10 uM incubated for 16 hrs by broth microdilution method; type: functional
# Acinetobacter baumannii [18] = experiment: Potentiation of Clarithromycin antibacterial activity against Acinetobacter baumannii AB5075 assessed as clarithromycin MIC at 5 uM incubated for 16 hrs by broth microdilution method; type: functional
# [19] = Antiproliferative against human HepG2 cells assessed as reduction in cell viability incubated for 24 hrs by XTT assay; type: toxicity, cell-based
# [20] = Therapeutic index, ratio of IC50 for antiproliferative against human HepG2 cells assessed as reduction in cell viability to MIC for potentiation of Clarithromycin antibacterial activity against Acinetobacter baumannii […] assessed as clarithromycin MIC; type: toxicity, cell-based; conditions: read-out: TI
# Acinetobacter baumannii [21] = experiment: Potentiation of Clarithromycin antibacterial activity against Acinetobacter baumannii AB967 assessed as clarithromycin MIC at 10 uM incubated for 16 hrs by broth microdilution method; type: functional
# Acinetobacter baumannii [22] = experiment: Potentiation of Clarithromycin antibacterial activity against Acinetobacter baumannii AB3560 assessed as clarithromycin MIC at 10 uM incubated for 16 hrs by broth microdilution method; type: functional
# Acinetobacter baumannii [23] = experiment: Potentiation of Clarithromycin antibacterial activity against Acinetobacter baumannii AB3785 assessed as clarithromycin MIC at 10 uM incubated for 16 hrs by broth microdilution method; type: functional
# Acinetobacter baumannii [24] = experiment: Potentiation of Clarithromycin antibacterial activity against Acinetobacter baumannii AB4498 assessed as clarithromycin MIC at 10 uM incubated for 16 hrs by broth microdilution method; type: functional
# Acinetobacter baumannii [25] = experiment: Potentiation of Clarithromycin antibacterial activity against Acinetobacter baumannii AB5674 assessed as clarithromycin MIC at 10 uM incubated for 16 hrs by broth microdilution method; type: functional
# Acinetobacter baumannii [26] = experiment: Potentiation of Clarithromycin antibacterial activity against Acinetobacter baumannii AB5711 assessed as clarithromycin MIC at 10 uM incubated for 16 hrs by broth microdilution method; type: functional
# Acinetobacter baumannii [27] = experiment: Potentiation of Azithromycin antibacterial activity against Acinetobacter baumannii AB5075 assessed as azithromycin MIC at 7.5 uM incubated for 16 hrs by broth microdilution method; type: functional
# Acinetobacter baumannii [28] = experiment: Potentiation of erythromycin antibacterial activity against Acinetobacter baumannii AB5075 assessed as erythromycin MIC at 7.5 uM incubated for 16 hrs by broth microdilution method; type: functional
# Acinetobacter baumannii [29] = experiment: Potentiation of rifampicin antibacterial activity against Acinetobacter baumannii AB5075 assessed as fold reduction in rifampicin MIC at 10 uM incubated for 16 hrs by broth microdilution method; type: functional
# [30] = Stability of compound in human plasma assessed as parent compound remaining measured at 4 hrs; type: ADME, cell-free
# Procedure, shortened: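 Compound at 20 μM final in human plasma (from 10 mM DMSO stock), 37 °C; aliquots at 0, 30, 60, 120, 240 min quenched in internal standard in 1:1 ACN/MeOH, centrifuged, supernatant analysed by UPLC-MRM. Peak-area ratio to internal standard expressed as % parent remaining relative to 0 min; half-life calculated.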
# [31] = Metabolic stability in human liver microsomes assessed as parent compound remaining in presence of NADPH measured at 1 hr by UV-UPLC analysis; type: ADME, Microsome
# Acinetobacter baumannii [32] = experiment: Potentiation of Clarithromycin antibacterial activity against Acinetobacter baumannii AB5075 assessed as fold reduction in clarithromycin MIC at 5 uM incubated for 16 hrs by broth microdilution method; type: functional; procedure, shortened: as §1
structure (smiles),measurement,setting,value
Cl.Cl.Nc1nc(-c2ccc(NC(=O)Nc3ccc(-c4c[nH]c(N)n4)c(C(F)(F)F)c3)cc2C(F)(F)F)c[nH]1,MIC,Acinetobacter baumannii [1],> 200 µM
same,MIC,Acinetobacter baumannii [2],2 µg/mL
same,fold change (FC),Acinetobacter baumannii [3],16
Cl.Cl.Nc1nc(-c2cccc(NC(=O)Nc3cccc(-c4c[nH]c(N)n4)c3F)c2F)c[nH]1,MIC,Acinetobacter baumannii [1],> 200 µM
same,MIC,Acinetobacter baumannii [2],0.25 µg/mL
same,MIC,Acinetobacter baumannii [4],2 µg/mL
same,fold change (FC),Acinetobacter baumannii [3],128
same,fold change (FC),Acinetobacter baumannii [5],16
same,fold change (FC),Acinetobacter baumannii [6],64
same,MIC,Acinetobacter baumannii [6],0.5 µg/mL
same,MIC,Acinetobacter baumannii [7],1 µg/mL
same,fold change (FC),Acinetobacter baumannii [8],32
Cl.Cl.Nc1nc(-c2ccc(NC(=O)Nc3ccc(-c4c[nH]c(N)n4)c(Cl)c3)cc2Cl)c[nH]1,MIC,Acinetobacter baumannii [1],> 200 µM
same,MIC,Acinetobacter baumannii [2],32 µg/mL
same,fold change (FC),Acinetobacter baumannii [3],1
Cc1cc(-c2c[nH]c(N)n2)ccc1NC(=O)Nc1ccc(-c2c[nH]c(N)n2)cc1C.Cl.Cl,MIC,Acinetobacter baumannii [1],> 200 µM
same,MIC,Acinetobacter baumannii [2],32 µg/mL
same,fold change (FC),Acinetobacter baumannii [3],1
Nc1nc(-c2ccc(NC(=O)Nc3cccc(-c4c[nH]c(N)n4)c3)cc2)c[nH]1,MIC,Acinetobacter baumannii [1],> 200 µM
same,MIC,Acinetobacter baumannii [2],0.125 µg/mL
same,fold change (FC),Acinetobacter baumannii [3],256
same,MIC,Acinetobacter baumannii [7],16 µg/mL
same,MIC,Acinetobacter baumannii [9],1 µg/mL
same,MIC,Acinetobacter baumannii [10],4 µg/mL
same,MIC,Acinetobacter baumannii [11],16 µg/mL
same,MIC,Acinetobacter baumannii [12],1 µg/mL
same,MIC,Acinetobacter baumannii [13],2 µg/mL
same,MIC,Acinetobacter baumannii [14],16 µg/mL
same,MIC,Acinetobacter baumannii [15],0.031 µg/mL
same,MIC,Acinetobacter baumannii [16],0.25 µg/mL
same,MIC,Acinetobacter baumannii [17],2 µg/mL
Cl.Cl.Nc1nc(-c2ccc(NC(=O)Nc3ccc(-c4c[nH]c(N)n4)c(F)c3)cc2F)c[nH]1,MIC,Acinetobacter baumannii [1],> 200 µM
same,MIC,Acinetobacter baumannii [2],≤ 0.062 µg/mL
same,MIC,Acinetobacter baumannii [4],0.5 µg/mL
same,MIC,Acinetobacter baumannii [18],2 µg/mL
same,fold change (FC),Acinetobacter baumannii [3],>=512
same,fold change (FC),Acinetobacter baumannii [5],64
same,MIC,Acinetobacter baumannii [6],≤ 0.062 µg/mL
same,MIC,Acinetobacter baumannii [7],0.125 µg/mL
same,fold change (FC),Acinetobacter baumannii [8],256
same,IC50 at 24 h,[19],127 µg/mL
same,selectivity ratio,[20],52.9
same,MIC,Acinetobacter baumannii [21],0.25 µg/mL
same,MIC,Acinetobacter baumannii [22],0.5 µg/mL
same,MIC,Acinetobacter baumannii [23],1 µg/mL
same,MIC,Acinetobacter baumannii [24],1 µg/mL
same,MIC,Acinetobacter baumannii [25],0.5 µg/mL
same,MIC,Acinetobacter baumannii [26],1 µg/mL
same,MIC,Acinetobacter baumannii [9],0.5 µg/mL
same,MIC,Acinetobacter baumannii [10],1 µg/mL
same,MIC,Acinetobacter baumannii [11],2 µg/mL
same,MIC,Acinetobacter baumannii [27],16 µg/mL
same,MIC,Acinetobacter baumannii [12],0.125 µg/mL
same,MIC,Acinetobacter baumannii [13],0.5 µg/mL
same,MIC,Acinetobacter baumannii [14],1 µg/mL
same,MIC,Acinetobacter baumannii [28],8 µg/mL
same,MIC,Acinetobacter baumannii [15],0.125 µg/mL
same,MIC,Acinetobacter baumannii [16],0.25 µg/mL
same,MIC,Acinetobacter baumannii [17],1 µg/mL
same,fold change (FC),Acinetobacter baumannii [29],4
same,Stability,[30],83%
same,Stability,[31],82%
Cl.Cl.Nc1nc(-c2cc(NC(=O)Nc3ccc(F)c(-c4c[nH]c(N)n4)c3)ccc2F)c[nH]1,MIC,Acinetobacter baumannii [1],> 200 µM
same,MIC,Acinetobacter baumannii [2],0.125 µg/mL
same,MIC,Acinetobacter baumannii [4],1 µg/mL
same,MIC,Acinetobacter baumannii [18],2 µg/mL
same,fold change (FC),Acinetobacter baumannii [3],256
same,fold change (FC),Acinetobacter baumannii [5],32
same,fold change (FC),Acinetobacter baumannii [32],16
same,fold change (FC),Acinetobacter baumannii [6],128
same,MIC,Acinetobacter baumannii [6],0.25 µg/mL
same,MIC,Acinetobacter baumannii [7],0.5 µg/mL
same,fold change (FC),Acinetobacter baumannii [8],64
Cl.Cl.Nc1nc(-c2ccc(NC(=O)Nc3ccc(F)c(-c4c[nH]c(N)n4)c3)cc2F)c[nH]1,MIC,Acinetobacter baumannii [1],> 200 µM
same,MIC,Acinetobacter baumannii [2],0.5 µg/mL
same,fold change (FC),Acinetobacter baumannii [3],64
same,fold change (FC),Acinetobacter baumannii [6],8
same,MIC,Acinetobacter baumannii [6],4 µg/mL
Cl.Cl.Nc1nc(-c2ccc(NC(=O)Nc3ccc(-c4c[nH]c(N)n4)cc3F)c(F)c2)c[nH]1,MIC,Acinetobacter baumannii [1],> 200 µM
same,MIC,Acinetobacter baumannii [2],4 µg/mL
same,fold change (FC),Acinetobacter baumannii [3],8
